pEC50: −log10 of the molar value. Activity calls are given as the source filed them. No cut-off for these calls is given here.
How the values were obtained:
[1] = Therapeutic index, ratio of CC50 for human PBMC to EC50 for HIV1 93BR021 infected in human PBMC; settings: read-out: TI
How it was run: (§1)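 PHA-stimulated (4 μg/ml, 48 to 72 h) PBMCs pooled from at least two seronegative donors, kept with 20 U/ml IL-2, plated at 5 × 10⁴ cells/well. Infected with clinical isolate (final MOI ≅0.1) alongside nine compound concentrations in triplicate wells, 7 days. Supernatant reverse transcriptase activity measured. TI is mean PBMC CC50 divided by mean EC50.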

[2] = Therapeutic index, ratio of CC50 for human PBMC to EC50 for HIV1 NL4-3 infected in human PBMC; settings: read-out: TI
How it was run: (§2)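 Frozen PHA-stimulated (1.5 μg/ml, 3 days) buffy-coat PBMCs pooled from three or four seronegative donors. Infected with a TCID50-based virus input per 10⁶ cells for 1 h at 37°C, then pelleted and resuspended in 10 ng/ml IL-2. Plated at 4 × 10⁵ cells/ml on compound dilutions for 7 days at 37°C. Supernatant RT measured by Quan-T-RT. TI is mean CC50 divided by mean EC50.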

[3] = system: Human immunodeficiency virus 1; test: Antiviral activity HIV1 WEJO infected in human PBMC after 7 days by scintillation counting; assay type: functional, organism-based; settings: Human immunodeficiency virus 1, WEJO, 168 h
How it was run: (§3)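 Fresh PBMCs from HIV/HBV-seronegative donors were PHA-stimulated (4 μg/ml, 48–72 h) and kept with IL-2 (20 U/ml), with at least two donors pooled. Cells were seeded at 5 × 10⁴/well and infected (final MOI ≅0.1) with nine compound concentrations in triplicate wells. After 7 days, reverse transcriptase activity was measured in cell-free supernatant.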

[4] = system: Human immunodeficiency virus 1; test: Antiviral activity HIV1 98IN022 infected in human PBMC after 7 days by scintillation counting; assay type: functional, organism-based; settings: Human immunodeficiency virus 1, 98IN022, 168 h
How it was run: (§4)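 PBMCs came from buffy coats pooled from 3–4 seronegative donors, were PHA-stimulated (1.5 μg/ml, 3 days) and frozen. Thawed cells were infected 1 h at 37°C with virus input set by TCID50, then pelleted and resuspended in IL-2 (10 ng/ml). They were plated at 4 × 10⁵ cells/ml onto compounds for 7 days at 37°C. Supernatant RT activity was measured by Quan-T-RT scintillation assay.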

[5] = Therapeutic index, ratio of CC50 for human PBMC to EC50 for HIV1 93BR023 infected in human PBMC; settings: read-out: TI; how it was run: as §1
[6] = Therapeutic index, ratio of CC50 for human PBMC to EC50 for HIV1 93TH074 infected in human PBMC; settings: read-out: TI; how it was run: as §2
[7] = system: Human immunodeficiency virus 1; test: Antiviral activity HIV1 CMU06 infected in human PBMC after 7 days by scintillation counting; assay type: functional, organism-based; settings: Human immunodeficiency virus 1, CMU06, 168 h; how it was run: as §4
[8] = system: Human immunodeficiency virus 1; test: Antiviral activity HIV1 92RW009 infected in human PBMC after 7 days by scintillation counting; assay type: functional, organism-based; settings: Human immunodeficiency virus 1, 92RW009, 168 h; how it was run: as §4
[9] = Therapeutic index, ratio of CC50 for human PBMC to EC50 for HIV1 WEJO infected in human PBMC; settings: read-out: TI; how it was run: as §1
[10] = system: Human immunodeficiency virus 1; test: Antiviral activity HIV1 92BR017 infected in human PBMC after 7 days by scintillation counting; assay type: functional, organism-based; settings: Human immunodeficiency virus 1, 92BR017, 168 h; how it was run: as §4
[11] = system: Human immunodeficiency virus 1; test: Selectivity ratio of EC50 for HIV1 harboring spacer peptide A1V mutant protein infected in human HeLa cells to EC50 for wild type HIV1 infected in human HeLa cells; assay type: functional
How it was run: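 MT-2 cells were infected for 2 h with wild-type NL4-3 or recombinant NL4-3 carrying CA I201V or SP1 A1V. They were then cocultured with HeLa CD4 LTR/beta-Gal indicator cells in serially diluted compound. Beta-gal reporter was read after 4 days. EC50s are means ± SD of 3–6 experiments. Fold change is mutant EC50 divided by wild-type EC50.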

[12] = Therapeutic index, ratio of CC50 for human PBMC to EC50 for HIV1 92HT594 infected in human PBMC; settings: read-out: TI; how it was run: as §2
[13] = system: Human immunodeficiency virus 1; test: Antiviral activity against HIV1 RF infected in human CEM-SS cells assessed as protection against virus-induced cytopathogenicity after 6 days by XTT assay; assay type: functional, organism-based; settings: Human immunodeficiency virus 1, RF, 144 h
How it was run: (§5)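 Host cells were infected with NL4-3 or IIIB (MOI 0.08) or RF (MOI 0.025–0.819) and seeded at 2 × 10⁴/well onto half-log compound dilutions. After 6 days, XTT/PMS was added for 4 h and formazan was read at 450 nm. EC50 was the concentration giving 50% of the formazan of uninfected, compound-free cells.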

[14] = system: Human immunodeficiency virus 1; test: Antiviral activity against HIV1 NL4-3 infected in human PM1 cells assessed as inhibition of viral p24 antigen production after 5 days; assay type: functional, organism-based; settings: Human immunodeficiency virus 1, NL4-3, PM1, 120 h
How it was run: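 PM1 cells (NL4-3, Ba-L) or MT-2 cells (92HT594, 92HT599) were infected at MOI 0.16 for 2 h and washed. They were plated at 1 × 10⁴ cells/well (2 × 10⁵/ml) onto half-log compound dilutions. Supernatant p24 was quantified by ELISA at day 5. EC50 was the concentration giving a 50% decrease versus infected, compound-free cells.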

[15] = system: Human immunodeficiency virus 1; test: Antiviral activity against HIV1 3B infected in human MT2 cells assessed as protection against virus-induced cytopathogenicity after 6 days by XTT assay; assay type: functional, organism-based; settings: Human immunodeficiency virus 1, 3B, MT2, 144 h; how it was run: as §5
[16] = system: Human immunodeficiency virus 1; test: Antiviral activity HIV1 91US005 infected in human PBMC after 7 days by scintillation counting; assay type: functional, organism-based; settings: Human immunodeficiency virus 1, 91US005, 168 h; how it was run: as §3
[17] = Therapeutic index, ratio of CC50 for human PBMC to EC50 for HIV1 93BR029 infected in human PBMC; settings: read-out: TI; how it was run: as §2
[18] = Therapeutic index, ratio of CC50 for human PBMC to EC50 for HIV1 98IN022 infected in human PBMC; settings: read-out: TI; how it was run: as §2
[19] = system: Human immunodeficiency virus 1; test: Antiviral activity against HIV1 NL4-3 infected in human MT2 cells assessed as protection against virus-induced cytopathogenicity after 6 days by XTT assay; assay type: functional, organism-based; settings: Human immunodeficiency virus 1, NL4-3, MT2, 144 h; how it was run: as §5
[20] = system: Human immunodeficiency virus 1; test: Antiviral activity HIV1 3B infected in human PBMC after 7 days by scintillation counting; assay type: functional, organism-based; settings: Human immunodeficiency virus 1, 3B, 168 h; how it was run: as §4
[21] = Therapeutic index, ratio of CC50 for human PBMC to EC50 for HIV1 92US660 infected in human PBMC; settings: read-out: TI; how it was run: as §1
[22] = system: Human immunodeficiency virus 1; test: Antiviral activity against HIV1 assessed as inhibition of virion maturation-associated CA/SP1 processing at 2 times EC90; assay type: functional, organism-based
[23] = Therapeutic index, ratio of CC50 for human PBMC to EC50 for HIV1 92BR030 infected in human PBMC; settings: read-out: TI; how it was run: as §1
[24] = system: Human immunodeficiency virus 1; test: Antiviral activity against HIV1 RF infected in human MT2 cells assessed as protection against virus-induced cytopathogenicity after 6 days by XTT assay; assay type: functional, organism-based; settings: Human immunodeficiency virus 1, RF, MT2, 144 h; how it was run: as §5
[25] = Therapeutic index, ratio of CC50 for human PBMC to EC50 for HIV1 92HT596 infected in human PBMC; settings: read-out: TI; how it was run: as §2
[26] = Therapeutic index, ratio of CC50 for human PBMC to EC50 for HIV1 ROJO infected in human PBMC; settings: read-out: TI; how it was run: as §1

## CC(C)(C)c1ccc(C(Cn2cccc(C(F)(F)F)c2=O)NC2Cc3ccccc3C2)cc1 (stereo unspecified)
[1]
  selectivity ratio: 425
[2]
  selectivity ratio: 155
[3]
  pEC50: 5.82
[4]
  pEC50: 5.89
[5]
  selectivity ratio: < 1
[6]
  selectivity ratio: 142
[7]
  pEC50: 5.92
[8]
  pEC50: 5.85
[9]
  selectivity ratio: 11
[10]
  pEC50: 6.92
[11]
  Ratio EC50: >16
[12]
  selectivity ratio: 15
[13]
  pEC50: < 4.70
[14]
  pEC50: 7.52
[15]
  pEC50: 7.77
[16]
  pEC50: < 4.77
[17]
  selectivity ratio: 30
[18]
  selectivity ratio: 13
[19]
  pEC50: 6.44
[20]
  pEC50: 6.49
[21]
  selectivity ratio: 1
[22]
  inhibition: Active
[23]
  selectivity ratio: < 1
[24]
  pEC50: < 4.80
[25]
  selectivity ratio: 53
[26]
  selectivity ratio: < 1

From ChEMBL document CHEMBL1649302, “New small-molecule inhibitor class targeting human immunodeficiency virus type 1 virion maturation” (Antimicrob Agents Chemother, 2009)
